Results on 7 compounds are retold here after ChEMBL document CHEMBL3286300, “Fluorine modulates species selectivity in the triazolopyrimidine class of Plasmodium falciparum dihydroorotate dehydrogenase inhibitors” (J Med Chem, 2014).

The nature of series [1]: Inhibition of C-terminal His6-tagged human DHODH (amino acid residues 30 to 396) H56A mutant expressed in Escherichia coli BL21 cells assessed as orotic acid production using dihydroorotate as substrate by direct assay in presence of oxygen depleting system.
The target in series [2] is T1, Dihydroorotate dehydrogenase (Plasmodium falciparum, UniProt Q54A96).
T1 sequence (Q54A96 whole entry): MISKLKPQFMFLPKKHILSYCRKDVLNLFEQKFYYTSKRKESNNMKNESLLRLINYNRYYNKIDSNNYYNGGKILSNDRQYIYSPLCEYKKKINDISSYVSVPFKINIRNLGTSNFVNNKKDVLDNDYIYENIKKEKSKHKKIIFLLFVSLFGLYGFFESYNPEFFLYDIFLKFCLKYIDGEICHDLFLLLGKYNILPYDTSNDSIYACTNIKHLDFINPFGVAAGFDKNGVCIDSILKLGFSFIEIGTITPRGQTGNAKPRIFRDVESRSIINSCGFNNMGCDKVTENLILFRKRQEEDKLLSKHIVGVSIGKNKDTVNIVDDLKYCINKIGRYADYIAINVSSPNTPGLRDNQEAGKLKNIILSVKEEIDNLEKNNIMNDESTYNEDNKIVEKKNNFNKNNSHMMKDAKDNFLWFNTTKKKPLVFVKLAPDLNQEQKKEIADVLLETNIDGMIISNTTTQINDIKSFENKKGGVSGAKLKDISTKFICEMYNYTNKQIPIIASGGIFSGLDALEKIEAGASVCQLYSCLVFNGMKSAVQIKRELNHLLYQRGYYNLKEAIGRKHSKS
As to the kind of experiment: Inhibition of N-terminal His6-tagged recombinant Plasmodium falciparum DHODH (amino acid residues 158 to 569) expressed in Escherichia coli BL21 cells assessed as orotic acid production using dihydroorotate as substrate by DCIP dye-based assay. In a few lines:
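The assay buffer was 100 mM Hepes pH 8.0, 150 mM NaCl, 10% glycerol, 0.1% Triton, with 0.2 mM DHO, 0.02 mM CoQD and 0.12 mM DCIP. Runs started with 2–10 nM enzyme at 25 °C, reading A600 initial rates. Inhibitor was 0.01–100 μM in 3-fold steps, in triplicate. IC50 came from a three-parameter log[I]-response fit.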

Series [3] has as its target T1, Dihydroorotate dehydrogenase. As to the kind of experiment: Binding affinity to Plasmodium falciparum DHODH by isothermal titration calorimetry. In short, it runs like this: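 ITC at 30 °C in 10 mM Hepes pH 7.8, 20 mM NaCl, 5% glycerol, 1 mM LDAO, 0.2% DMSO. PfDHODH (5–10 μM) in the cell was titrated with 50 μM inhibitor. Triplicate runs.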
In general terms: Isothermal titration calorimetry measures the heat released or taken up as one component is titrated into another.

Series [4] is described as follows: Inhibition of dog DHODH (amino acid residues 48 to 414) expressed in Escherichia coli BL21 cells assessed as orotic acid production using dihydroorotate as substrate by DCIP dye-based assay. Details: species or system Canis lupus familiaris. In short, it runs like this:
(§1)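 Assay buffer 100 mM Hepes pH 8.0, 150 mM NaCl, 10% glycerol, 0.1% Triton, with 0.2 mM DHO, 0.02 mM CoQD and 0.12 mM DCIP. DCIP reduction read at 600 nm, 25 °C, started with 2–10 nM enzyme. Inhibitor 0.01–100 μM in 3-fold steps, triplicate. IC50 from a three-parameter fit of vi/vo.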

The nature of series [5]: Inhibition of C-terminal His6-tagged human DHODH (amino acid residues 30 to 396) L46A mutant expressed in Escherichia coli BL21 cells assessed as orotic acid production using dihydroorotate as substrate by direct assay in presence of oxygen depleting system.
The nature of series [6]: Inhibition of C-terminal His6-tagged human DHODH (amino acid residues 30 to 396) R136A mutant expressed in Escherichia coli BL21 cells assessed as orotic acid production using dihydroorotate as substrate by direct assay in presence of oxygen depleting system.
Series [7] deals with T2, Dihydroorotate dehydrogenase (quinone), mitochondrial (Homo sapiens, UniProt Q02127). As to the kind of experiment: Inhibition of C-terminal His6-tagged human DHODH (amino acid residues 33 to 396) expressed in Escherichia coli BL21 cells assessed as orotic acid production using dihydroorotate as substrate by direct assay in presence of oxygen depleting system.
T2 sequence (Q02127 whole entry, the tested form may be a part): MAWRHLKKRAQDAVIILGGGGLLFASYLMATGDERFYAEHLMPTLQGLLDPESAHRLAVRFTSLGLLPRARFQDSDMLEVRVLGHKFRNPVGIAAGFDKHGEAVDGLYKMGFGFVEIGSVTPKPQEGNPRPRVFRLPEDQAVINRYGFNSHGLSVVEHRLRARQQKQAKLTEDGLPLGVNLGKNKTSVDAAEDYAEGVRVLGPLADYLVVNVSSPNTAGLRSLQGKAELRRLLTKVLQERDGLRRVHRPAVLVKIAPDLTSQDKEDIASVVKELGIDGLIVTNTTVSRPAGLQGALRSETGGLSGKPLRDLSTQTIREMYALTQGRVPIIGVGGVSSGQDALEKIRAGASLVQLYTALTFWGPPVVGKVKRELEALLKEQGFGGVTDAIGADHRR
The subject of series [8] is Plasmodium falciparum. As to the kind of experiment: Antimalarial activity against Plasmodium falciparum 3D7 infected in RBC after 72 hrs by SYBR green dye based flow cytometry. Format: functional, organism-based. Conditions: 3D7, 72 h.
A short description of series [9]: Inhibition of C-terminal His6-tagged human DHODH (amino acid residues 30 to 396) L359A mutant expressed in Escherichia coli BL21 cells assessed as orotic acid production using dihydroorotate as substrate by direct assay in presence of oxygen depleting system.
The nature of series [10]: Partition coefficient, log D of the compound at pH 7.4 by chromatography. Format: physicochemical. Conditions: octanol/water. In a few lines:
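LogD at pH 7.4 estimated from chromatographic retention, compared against standards of known partition coefficient.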

Series [11] deals with T2, Dihydroorotate dehydrogenase (quinone), mitochondrial. As to the kind of experiment: Inhibition of C-terminal His6-tagged human DHODH (amino acid residues 30 to 396) expressed in Escherichia coli BL21 cells assessed as orotic acid production using dihydroorotate as substrate by DCIP dye-based assay. In a few lines:
as §1

In series [12] the target is T3, Dihydroorotate dehydrogenase (quinone), mitochondrial (Rattus norvegicus, UniProt Q63707). As to the kind of experiment: Inhibition of rat DHODH (amino acid residues 30 to 396) expressed in Escherichia coli BL21 cells assessed as orotic acid production using dihydroorotate as substrate by DCIP dye-based assay. In short, it runs like this: as §1
T3 sequence (Q63707 whole entry, the tested form may be a part): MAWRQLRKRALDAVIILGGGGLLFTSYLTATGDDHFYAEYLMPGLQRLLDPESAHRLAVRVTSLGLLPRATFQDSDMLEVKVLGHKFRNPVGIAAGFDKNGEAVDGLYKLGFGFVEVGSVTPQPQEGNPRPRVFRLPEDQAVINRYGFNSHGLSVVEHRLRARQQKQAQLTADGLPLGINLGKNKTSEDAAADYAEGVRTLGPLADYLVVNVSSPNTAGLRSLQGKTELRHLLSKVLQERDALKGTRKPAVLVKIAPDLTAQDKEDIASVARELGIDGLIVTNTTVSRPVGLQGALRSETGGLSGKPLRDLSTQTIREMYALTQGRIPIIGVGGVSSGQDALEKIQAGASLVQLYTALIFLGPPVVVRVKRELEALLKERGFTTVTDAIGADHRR
Series [13] concerns the target Dihydroorotate dehydrogenase (quinone), mitochondrial (Mus musculus, UniProt O35435). As to the kind of experiment: Inhibition of mouse DHODH (amino acid residues 30 to 396) expressed in Escherichia coli BL21 cells assessed as orotic acid production using dihydroorotate as substrate by DCIP dye-based assay. In a few lines:
as §1

The test system of series [14] is BL21. As to the kind of experiment: Ratio of IC50 for C-terminal His6-tagged human DHODH (amino acid residues 30 to 396) L359A mutant expressed in Escherichia coli BL21 cells to IC50 for C-terminal His6-tagged wild type human DHODH (amino acid residues 30 to 396) expressed in Escherichia coli BL21 cells.
Series [15] deals with BL21. As to the kind of experiment: Ratio of IC50 for C-terminal His6-tagged human DHODH (amino acid residues 30 to 396) L46A mutant expressed in Escherichia coli BL21 cells to IC50 for C-terminal His6-tagged wild type human DHODH (amino acid residues 30 to 396) expressed in Escherichia coli BL21 cells.
Series [16] relates to BL21. As to the kind of experiment: Ratio of IC50 for C-terminal His6-tagged human DHODH (amino acid residues 30 to 396) R136A mutant expressed in Escherichia coli BL21 cells to IC50 for C-terminal His6-tagged wild type human DHODH (amino acid residues 30 to 396) expressed in Escherichia coli BL21 cells.
Series [17] concerns BL21. As to the kind of experiment: Selectivity ratio of IC50 for C-terminal His6-tagged human DHODH (amino acid residues 30 to 396) expressed in Escherichia coli BL21 cells to IC50 for N-terminal His6-tagged recombinant Plasmodium falciparum DHODH (amino acid residues 158 to 569) expressed in Escherichia coli BL21 cells.
Series [18] concerns the target T3, Dihydroorotate dehydrogenase (quinone), mitochondrial. As to the kind of experiment: Binding affinity to rat DHODH by isothermal titration calorimetry. In a few lines: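 Run at 30 °C in 10 mM Hepes pH 7.8, 20 mM NaCl, 5% glycerol, 1 mM LDAO, 0.2% DMSO. Rat DHODH (5–8 μM) in the cell, titrated with 50 μM inhibitor. Triplicate runs, analysed with NITPIC and SEDPHAT.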

Each structure is given as a SMILES string.

Chain of Dihydroorotate dehydrogenase (quinone), mitochondrial (Mus musculus, UniProt O35435) (O35435 whole entry, the tested form may be a part): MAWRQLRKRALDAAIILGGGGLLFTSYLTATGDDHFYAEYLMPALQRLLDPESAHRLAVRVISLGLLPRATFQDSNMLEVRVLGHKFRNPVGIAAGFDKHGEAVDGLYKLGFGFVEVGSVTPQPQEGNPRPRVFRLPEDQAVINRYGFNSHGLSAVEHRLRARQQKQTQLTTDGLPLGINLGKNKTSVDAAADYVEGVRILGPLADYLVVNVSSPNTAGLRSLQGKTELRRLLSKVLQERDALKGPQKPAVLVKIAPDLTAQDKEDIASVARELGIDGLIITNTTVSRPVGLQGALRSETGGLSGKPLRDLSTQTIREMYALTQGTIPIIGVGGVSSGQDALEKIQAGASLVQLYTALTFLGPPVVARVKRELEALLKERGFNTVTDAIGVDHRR

On to `Cc1cc(Nc2ccc(C(F)(F)F)cc2)n2nc(C(C)(F)F)nc2n1`, for which the IC50 (as a rule, the concentration at which inhibition is half-maximal) in series [1] is above 100000 nM; in series [2] it was 46 nM; in series [4], above 100000 nM; in series [5], above 100000 nM; in [6], above 100000 nM; in series [7] it was above 100000 nM. Further, the IC50 in series [8] is 3.6 nM; in [9], above 100000 nM; in [11], above 100000 nM. For the same compound, the Kd (commonly the constant that tells how readily two partners part at equilibrium) in series [3] was 27 nM. Moreover, the logD – broadly, lipophilicity at a set pH, counting ionised and neutral species – in series [10] came out at 4.05.

Regarding `Cc1cc(Nc2ccc(C(F)(F)F)cc2)n2nc(C(F)(F)F)nc2n1`, the IC50 in series [12] is 3500 nM; in [4], 86000 nM; in series [13], 9700 nM; in [8], 6.3 nM; in [11] it was above 100000 nM.

Regarding `Cc1cc(Nc2cc(F)c(C(F)(F)F)c(F)c2)n2nc(C(F)(F)F)nc2n1`, the IC50 in [1] was 900 nM; in series [2] it was 22 nM; in series [12], 49 nM; in series [4], 320 nM; in series [5] it was above 100000 nM; in series [13] it was 88 nM. The IC50 in series [6] is above 100000 nM; in series [7], 2100 nM; in [8], 1.8 nM; in series [9] it was 35000 nM; in [11], 1600 nM. This compound returned a Kd in [3] of 9.6 nM. Besides, the Ratio IC50 in series [14] turned out to be 10; in series [15], 50; in series [16], 50. In addition, the logD in [10] worked out at 5.01.

In the case of `Cc1cc(Nc2ccc(C(F)(F)F)c(F)c2)n2nc(C(C)(F)F)nc2n1`, the concentration for half-maximal inhibition (IC50) in series [1] was 67000 nM; in series [2] it was 35 nM; in [12], 800 nM; in series [4], 7200 nM; in [5] it was above 100000 nM; in series [13], 1600 nM. Further, the IC50 is above 100000 nM in [6]; 45000 nM in series [7]; 3.9 nM in [8]; above 100000 nM in series [9]; 17000 nM in [11]. The compound also showed a Kd in series [3] of 9.8 nM. This compound registered a logD in [10] of 4.25.

For `Cc1cc(Nc2cc(F)c(C(F)(F)F)c(F)c2)n2ncnc2n1`, the Ratio IC50 in series [17] is above 769. Also, the IC50 was 37000 nM in [12], above 100000 nM in [4], above 30000 nM in series [13] and above 100000 nM in series [11].

Turning to `Cc1cc(Nc2ccc(C(F)(F)F)cc2)n2ncnc2n1`, the IC50 in series [4] and in series [13] was above 100000 nM each time. The same compound registered a logD in series [10] of 3.55.

As for `Cc1cc(Nc2cc(F)c(C(F)(F)F)c(F)c2)n2nc(C(C)(F)F)nc2n1`, the Ratio IC50 in [17] is 100; in series [14] it was above 50; in [15] it was 50; in [16], 50. Also, the figures for the Kd in series [18] and in [3] were 48 nM and 5.1 nM, respectively. Further, the IC50 in series [1] was 5300 nM; in series [2], 20 nM; in [12], 130 nM; in series [4], 700 nM; in [5], above 100000 nM; in [13], 180 nM. The IC50 in [6] is above 100000 nM; in series [7], 2700 nM; in [8], 12 nM; in series [9] it was above 100000 nM; in [11] it was 2100 nM. This compound also showed a logD in series [10] of 4.46.
